pIC50: −log10 of the molar value. Activity calls are given as the source filed them. The rule behind the calls is not given here.

The target of one series is T1, Estrogen receptor (Homo sapiens, UniProt P03372).
T1 sequence (P03372 whole entry): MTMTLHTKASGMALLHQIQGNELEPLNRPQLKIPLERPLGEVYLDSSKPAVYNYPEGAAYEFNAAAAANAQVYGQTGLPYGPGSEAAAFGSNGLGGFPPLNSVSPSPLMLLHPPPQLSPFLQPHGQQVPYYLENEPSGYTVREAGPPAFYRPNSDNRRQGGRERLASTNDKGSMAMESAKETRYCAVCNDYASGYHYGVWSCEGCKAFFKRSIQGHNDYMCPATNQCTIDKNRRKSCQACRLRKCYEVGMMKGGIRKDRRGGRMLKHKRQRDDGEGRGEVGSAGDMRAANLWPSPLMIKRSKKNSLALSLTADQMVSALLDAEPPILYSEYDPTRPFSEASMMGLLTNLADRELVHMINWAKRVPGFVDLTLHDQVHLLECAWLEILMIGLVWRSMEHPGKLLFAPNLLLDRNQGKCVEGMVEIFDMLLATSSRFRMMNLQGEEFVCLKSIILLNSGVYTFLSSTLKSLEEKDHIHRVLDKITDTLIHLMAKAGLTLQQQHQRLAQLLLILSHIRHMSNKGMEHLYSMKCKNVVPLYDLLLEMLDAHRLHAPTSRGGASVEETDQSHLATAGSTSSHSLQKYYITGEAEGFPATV
As to the kind of experiment: Displacement of Fluormone-tagged ES2 from human recombinant ERalpha after 2 hrs by fluorescence polarization assay. A general note: In fluorescence polarisation assays a small probe gives low polarisation when free and higher when bound to something large.

The test system of a further series is PBMC. As to the kind of experiment: Cytotoxicity against human PBMC assessed as reduction in cell viability at 100 uM after 48 hrs by MTT assay. The class given is cell-based. Summed up:
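PBMCs isolated from human whole blood after RBC lysis, kept in RPMI-1640 with 10% FBS at 37 °C, 5% CO2; about 10^4 cells/well. MTT read-out as for T47D: 48 h exposure in FBS-free medium, MTT 0.5 mg/ml for 4 h, acidified DMSO, absorbance 570/620 nm, viability versus control.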
For orientation: Formazan colour is commonly taken as a measure of viable cells.

Series [1] concerns T47D. As to the kind of experiment: Antiproliferative activity against human T47D cells after 48 hrs by MTT assay.
Series [2] concerns the target T2, Estrogen receptor (Homo sapiens) (UniProt P03372).
T2 sequence (whole entry): T1 sequence (P03372 whole entry)
The experiment in a line: Binding affinity to ERalpha in human T47D cells assessed as downregulation of ERalpha mRNA level at 15 uM after 482 hrs by RT-PCR assay relative to control. The class given is cell-based. Conditions: in the assay text read “48 hrs” for “482 hrs”. Summed up: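 T47D treated with 15 µM for 48 h; total RNA extracted with TRIzol, quality checked, converted to cDNA. ER-α amplified with gene-specific primers alongside GAPDH as loading control; products run on 1.2% agarose with EtBr and quantified by densitometry, normalised to GAPDH, relative to untreated cells; three independent experiments.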

The test system of series [3] is T47D. As to the kind of experiment: Downregulation of ERalpha protein level in human T47D cells at 15 uM after 48 hrs by Western blot method relative to control. The class given is functional. Summed up:
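T47D cells grown in RPMI-1640 with 10% heat-inactivated FBS at 37 °C, 5% CO2, then exposed to 15 uM for 48 h. Lysis in modified RIPA (50 mM Tris-HCl pH 7.4, 1% NP-40, protease inhibitors); protein measured by Bradford. 50 ug run on 10% SDS-PAGE, then nitrocellulose. Rabbit anti-ER-alpha (HC-20) at 4 °C overnight, HRP secondary, ECL. Densitometry normalised to beta-actin versus untreated cells; three experiments.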

A short description of series [4]: Drug uptake in human T47D cell nucleus at 15 uM after 24 to 48 hrs by DAPI staining based confocal laser scanning microscopic method. The class given is ADME, subcellular.
The nature of series [5]: Drug uptake in human T47D cell plasma membrane at 15 uM after 24 hrs by DAPI staining based confocal laser scanning microscopic method. The class given is ADME, cell membranes.
For series [6], the target named is T2, Estrogen receptor (Homo sapiens). The experiment in a line: Displacement of Fluormone-tagged ES2 from human recombinant ERalpha up to 1000 nM after 2 hrs by fluorescence polarization assay. Summed up:
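Fluorescence polarization competition: DMSO serial dilutions of compound mixed 1:1 with human recombinant ER-α/Fluormone complex, at least 2 h at room temperature protected from light; excitation 535 nm, emission 590 nm. Controls: buffer with 4% DMSO (maximum), oestradiol (minimum), free tracer. Percent inhibition fitted by nonlinear regression; IC50 = half displacement of bound ligand.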

The test system of another series is MCF7. The experiment in a line: Antiproliferative activity against human MCF7 cells. The class given is functional.
Series [7] in a line: Drug uptake in human T47D cell cytosol at 15 uM after 24 hrs by DAPI staining based confocal laser scanning microscopic method. The class given is ADME, subcellular.

As a reminder, the pIC50 is the negative decadic logarithm of the IC50, by convention in mol/L. Consider `CC1(C)CC(=O)C2=C(C1)OC1=C(C(=O)CCC1(C)C)C2c1cc2ccccc2n1Cc1ccccc1` (stereo unspecified), for which the negative logarithm of the IC50 (pIC50) on Estrogen receptor is 6.23; in the series with T47D [1] it was 4.71. For the same molecule, the Activity result in the series on PBMC is reported as “Non-Toxic”.

With `CC1CC(=O)C2=C(C1)OC1=C(C(=O)CCC1)C2c1cc2ccccc2n1Cc1ccccc1` (stereo unspecified), the Activity in series [2] was 29.7%; with T47D [3] it was 31.06%; with PBMC, “Non-Toxic”. Also, the negative logarithm of the IC50 (pIC50) on Estrogen receptor is 7.78; in the series with T47D [1], 4.75. Further, the Drug uptake result in series [4] was “Not Active”; in [5], “Active”.

In the case of `O=C1CC(c2ccccc2)CC2=C1C(c1cc3ccccc3n1Cc1ccccc1)C1=C(CC(c3ccccc3)CC1=O)O2` (stereo unspecified), the inhibition entry in series [6] is “inactive”. Further, the Activity result in the series on PBMC is reported as “Non-Toxic”.

On to `CC1CC(=O)C2=C(C1)OC1=C(C(=O)CC(C)(C)C1)C2c1cc2ccccc2n1Cc1ccccc1` (stereo unspecified), for which the pIC50 at Estrogen receptor was 7.57; in the series with T47D [1] it was 4.70. Besides, the Activity result in the series with PBMC was “Non-Toxic”.

Molecule `CC/C(=C(\c1ccccc1)c1ccc(OCCN(C)C)cc1)c1ccccc1` [TAMOXIFEN] returned an Activity in the series on MCF7 of 10 µg/mL.

Consider `CC1(C)CCC(=O)C2=C1OC1=C(C(=O)CCC1(C)C)C2c1cc2ccccc2n1Cc1ccccc1`, for which the inhibition entry in [6] was “inactive”. In the series on PBMC, the Activity result is given as “Non-Toxic”.

For `CC1(C)CC(=O)C2=C(C1)OC1=C(C(=O)CC(C)(C)C1)C2c1cc2ccccc2n1Cc1ccccc1`, the negative logarithm of the IC50 (pIC50) is 7.22 on Estrogen receptor and 4.61 with T47D [1]. The Activity result with PBMC was “Non-Toxic”.

`O=C1CCC2=C1C(c1cc3ccccc3n1Cc1ccccc1)C1=C(CCC1=O)O2`: the pIC50 was 7.29 on Estrogen receptor and 4.60 in the series with T47D [1]. Moreover, the Activity entry in the series on PBMC is “Non-Toxic”.

In the case of `Oc1nc(S)nc2c1C(c1cc3ccccc3n1Cc1ccccc1)c1c(O)nc(S)nc1O2`, the inhibition result in series [6] is “inactive”. For the same molecule, the Activity entry in the series with PBMC was “Non-Toxic”.

Regarding `O=c1[nH]c2c(c(=O)[nH]1)C(c1cc3ccccc3n1Cc1ccccc1)c1c([nH]c(=O)[nH]c1=O)O2`, the negative logarithm of the IC50 (pIC50) is 7.21 on Estrogen receptor and 4.66 in the series with T47D [1]. Further, in the series with PBMC, the Activity entry is “Non-Toxic”.

Turning to `CC1(C)CCC(=O)C2=C1OC1=C(C(=O)CCC1)C2c1cc2ccccc2n1Cc1ccccc1` (stereo unspecified), the Activity in series [2] is 54.3%; in the series on T47D [3], 32.18%; with PBMC, “Non-Toxic”. Further, the Drug uptake entry in [7] is reported as “Active”; in series [4], “Not Active”. In addition, the results for the negative logarithm of the IC50 (pIC50) on Estrogen receptor and in the series with T47D [1] were 7.26 and 4.78, respectively.

Consider `CC1CC(=O)C2=C(C1)OC1=C(C(=O)CC(C)C1)C2c1cc2ccccc2n1Cc1ccccc1` (stereo unspecified), for which the pIC50 on Estrogen receptor is 6.32. Also, the Activity entry in the series with PBMC is given as “Non-Toxic”.

As for `CC1(C)CC(=O)C2C(C1)Oc1ccc3ccccc3c1C2c1ccc(O)cc1` (stereo unspecified), the Activity in the series with MCF7 came to 6.7 µg/mL.

In the case of `Cc1c(-c2ccc(O)cc2)n(Cc2ccc(OCCN3CCCCCC3)cc2)c2ccc(O)cc12` [BAZEDOXIFENE], the negative logarithm of the IC50 (pIC50) with T47D [1] is 4.78.

Regarding `CC1CC(=O)C2=C(C1)OC1=C(C(=O)CCC1(C)C)C2c1cc2ccccc2n1Cc1ccccc1` (stereo unspecified), the negative-log IC50 (pIC50) on Estrogen receptor is 6.45; with T47D [1], 4.68. Also, the Activity result in the series on PBMC is reported as “Non-Toxic”.

In the case of `CC1(C)CC(=O)C2=C(C1)OC1=C(C(=O)CCC1)C2c1cc2ccccc2n1Cc1ccccc1` (stereo unspecified), the pIC50 at Estrogen receptor was 7.73; in the series on T47D [1] it was 4.63. Moreover, the Activity entry with PBMC is “Non-Toxic”.

The values are drawn from ChEMBL document CHEMBL4184175, “Design, synthesis and biological evaluation of novel indole-xanthendione hybrids as selective estrogen receptor modulators” (Bioorg Med Chem, 2018).
